{"source": "paper PMC7249612", "about": "(Biochemistry, 2016)", "key": {"LoxA [1]": {"test_system": "LoxA", "assay": "LoxA secondary product profile", "type": "biochemical, Pseudomonas aeruginosa", "settings": "10 μM substrate; for times slower relative to the Kcat with AA: pH 7.0"}, "LoxA [2]": {"test_system": "LoxA", "assay": "LoxA substrate preference", "type": "biochemical, Pseudomonas aeruginosa", "settings": "initial rate at 10 μM substrate, pH 7.0, relative to AA", "summary_of_the_method": "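His6-tagged LoxA was expressed in E. coli BL21(DE3), purified on Ni-NTA, and dosed by iron content. About 7 nM enzyme started each reaction. Each fatty acid substrate was C18 HPLC-purified and used at 10 μM in 25 mM HEPES pH 7.0 without Triton X-100. Initial rate of conjugated diene formation was followed at 234 nm (ε 25000 M−1cm−1) and expressed relative to the AA rate.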"}, "LoxA [3]": {"test_system": "LoxA", "type": "biochemical, Pseudomonas aeruginosa", "settings": "for Kcat / Km: substrate of LoxA, 25 mM HEPES pH 7.0"}, "[4]": {"test_system": "P. aeruginosa biofilm growth", "assay": "Abiotic microtiter biofilm assay", "type": "cell-based, Pseudomonas aeruginosa", "settings": "1 μg LoxA protein added to loxA mutant or wild-type bacteria", "summary_of_the_method": "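Wild-type PAO1 and loxA::Tn strains were grown overnight in Luria broth at 37 °C with 225 rpm shaking. Cultures were diluted 1:30 in minimal essential medium in 96-well plates, with or without 1 μg recombinant LoxA protein. Plates were incubated 24 h at 37 °C without agitation. Medium was removed, biofilms were washed and stained with crystal violet, and growth was read as absorbance at 550 nm.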"}, "[5]": {"test_system": "P. aeruginosa biofilm growth on human airway epithelial cells", "assay": "Biotic biofilm assay on airway epithelial cells", "type": "cell-based, Pseudomonas aeruginosa", "settings": "recombinant protein delivered to airway epithelial cells", "summary_of_the_method": "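16HBE human bronchial epithelial cells were seeded at 7.4×10^4 per 6.5 mm transwell and polarized at air-liquid interface for 7 days. Cells were rinsed in MEM, and washed bacteria (wild-type PAO1 or loxA::Tn) were added at MOI 25–30. After 1 h, apical medium was replaced with MEM + 0.4% L-arginine for 5 h at 37 °C. Recombinant LoxA was added apically in MEM at increasing doses. Biofilms were released with 0.1% Triton X-100 and serially diluted for CFU/ml. Three experiments were run.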"}}, "data": [{"molecule": "CCCCC/C=C\\C/C=C\\C/C=C\\C=C\\[C@@H](O)CCCC(=O)O", "note": "[5-HETE]", "values": [{"measurement": "times slower relative to the Kcat with AA", "setting": "LoxA [1]", "result": "100,000 times"}]}, {"molecule": "CCCCCC=CCC=CCC=CC=CC(CCCC(=O)O)OO", "note": "(centres unmarked) [5-HpETE, 5-hydroperoxyeicosatetraenoic acid]", "values": [{"measurement": "times slower relative to the Kcat with AA", "setting": "LoxA [1]", "result": "100,000 times"}]}, {"molecule": "CCCCC[C@H](O)/C=C/C=C\\C/C=C\\C/C=C\\CCCC(=O)O", "note": "[15-HETE]", "values": [{"measurement": "times slower relative to the Kcat with AA", "setting": "LoxA [1]", "result": "100,000 times"}]}, {"molecule": "CCCCCC(/C=C/C=C\\C/C=C\\C/C=C\\CCCC(=O)O)OO", "note": "(centres unmarked) [15-HpETE, 15-hydroperoxyeicosatetraenoic acid]", "values": [{"measurement": "times slower relative to the Kcat with AA", "setting": "LoxA [1]", "result": "10,000 times"}]}, {"molecule": "CCCCC/C=C\\C/C=C\\C/C=C\\C/C=C\\CCCC(=O)O", "note": "[AA, arachidonic acid]", "values": [{"measurement": "% AA Rate (10 μM)", "setting": "LoxA [2]", "result": 100, "unit": "%"}, {"measurement": "Relative Kcat", "setting": "LoxA [1]; Kcat of LoxA with AA set to 1, unitless", "result": 1}]}, {"molecule": "CCCCC/C=C\\C/C=C\\CCCCCCCC(=O)O", "note": "[LA, linoleic acid]", "values": [{"measurement": "% AA Rate (10 μM)", "setting": "LoxA [2]", "result": "72(10) %"}, {"measurement": "KIE for Kcat", "setting": "LoxA [3]; noncompetitive, LA versus perdeuterated LA", "result": "32 +/− 6"}, {"measurement": "Kcat", "setting": "LoxA [3]", "result": "28 (2) s^−1"}, {"measurement": "Km", "setting": "LoxA [3]", "result": 7, "unit": "µM"}]}, {"molecule": "CCCCC/C=C\\C/C=C\\CCCCCCCC(=O)O", "note": "[d31-LA]", "values": [{"measurement": "Kcat", "setting": "LoxA [3]", "result": "0.9 (0.1) s^−1"}, {"measurement": "Km", "setting": "LoxA [3]", "result": 100, "unit": "µM"}]}, {"molecule": "LoxA protein: purified recombinant P. aeruginosa 15-lipoxygenase added to biofilm assays (protein, UniProt Q9I4G8 20-685, looked up) Lipoxygenase LoxA: NDSIFFSPLKYLGAEQQRSIDASRSLLDNLIPPSLPQYDNLAGKLARRAVLTSKKLVYVWTENFGNVKGVPMARSVPLGELPNVDWLLKTAGVIVELIVNFVASLPASAAAQFERIATGLSGDLEAARQVHEALLEEAKNDPAAAGSLLLRFTELQTRVIAILTRVGLLVDDILKSASNLVTQRGQGDGLNRFRAVFGTLRLPEVADSFRDDEAFAYWRVAGPNPLLIRRVDALPANFPLGEEQFRRVMGADDSLLEAAASRRLYLLDYAELGKLAPSGAVDKLLTGTGFAYAPIALFALGKDRARLLPVAIQCGQDPATHPMFVRPAESESDLYWGWQMAKTVVQVAEENYHEMFVHLAQTHLVSEAFCLATQRTLAPSHPLHVLLAPHFEGTLFINEGAARILLPSAGFIDVMFAAPIQDTQATAGGNRLGFDFYRGMLPESLKARNVDDPLALPDYPYRDDGLLVWNAIRQWAADYVAVYYASDGDVTADVELAAWVGEVIGSGKVAGFRPITGRSQLVEVLTMVIFTASAQHAAVNFPQPSMMTYAPAICAMSAAPAPDSPSGKSEADWLKMMPPTLVALEKVNIYHLLGSVYHGRLGDYRQTGFPYAPVFSDRRVTASGGPLERFQARLKEVEATIRTRNQARRRPYEYLLPSRIPASTNI", "values": [{"measurement": "effect on abiotic biofilm growth", "setting": "[4]", "result": "did not alter biofilm growth"}, {"measurement": "effect on biotic biofilm growth of loxA transposon mutant", "setting": "[5]", "result": "This decrease could be complemented"}]}]}
